B1: Phenylethanolamine N-methyltransferase (Bos taurus), P10938 (protein)
chain: MSGTDRSQAAGAVPDSDPGLAAVSSAYQRFEPRAYLRNNYAPPRGDLSCPDGVGPWKLRCLAQTFATGEVSGRTLIDIGSGPTIYQLLSACAHFEDITMTDFLEVNRQELRLWLREEPGAFDWSVYSQHVCLIEGKGESWQEKECQLRARVKRILPIDVHRPQPLGAGGLAPLPADALVSAFCLEAVSPDLASFQRALDHITTLLRPGGHLLLIGALEESWYLAGEARLAVVPVREEEVREALVRTATRCGICARTPMPAHLQTGVDDVKGIFFTRAQKKVGV

Tests used:
[1] = target: T1, Phenylethanolamine N-methyltransferase (Bos taurus, UniProt P10938); test: (§1) In vitro binding affinity of compound towards bovine adrenal phenylethanolamine N-methyl-transferase (PNMT)
T1 sequence (P10938 whole entry): B1 chain
Procedure, shortened: (§2)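 Bovine adrenal PNMT, purified through the isoelectric precipitation step, tested in a radiochemical methylation assay with isoamyl alcohol/toluene extraction. For substrates, Km came from at least five concentrations of the variable substrate. For inhibitors, Ki came from at least three inhibitor concentrations, with phenylethanolamine as the variable substrate.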

[2] = Vmax of compound was determined; type: ADME
Procedure, shortened: (§3)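 Substrate kinetics used bovine adrenal PNMT, purified through the isoelectric precipitation step, in a radiochemical methylation assay with isoamyl alcohol/toluene extraction. At least five concentrations of the variable substrate gave Km and Vmax. Vmax is in nmol product per mg protein per min, and the ratio is 100 × Vmax/Km.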

[3] = Ratio expressed as 100x Vmax/Km; type: ADME; procedure, shortened: as §3
[4] = substrate: C[C@H](N)[C@H](O)c1ccccc1; test: as §1; procedure, shortened: as §2
[5] = substrate: N[C@H]1CCc2ccccc2[C@H]1O; test: as §1; procedure, shortened: as §2

| Molecule | Ki [1] [µM] | Vmax [2] [nM/mg/min] | Ratio [3] | other results |
| --- | --- | --- | --- | --- |
| N[C@@H]1CCc2ccccc2C1 | 10 | – | – | – |
| N[C@H]1CCc2ccccc2[C@H]1O | – | 0.16 | 3.6 | – |
| C[C@H](N)[C@@H](O)c1ccccc1 [CATHINE] | 3700 | – | – | – |
| N[C@H]1CCc2ccccc2C1 | 4.1 | – | – | – |
| N[C@@H]1CCc2ccccc2[C@@H]1O | 293 | – | – | – |
| N[C@@H]1CCc2ccccc2C1O (single isomer, unassigned) | – | 0.12 | 0.062 | – |
| N[C@@H]1CCc2ccccc2[C@@H]1O (racemic) | – | 0.15 | – | – |
| NC[C@@H](O)c1ccccc1 | – | 0.92 | 0.96 | – |
| NC[C@H](O)c1ccccc1 | – | 4.85 | 1.7 | – |
| C[C@@H](N)[C@H](O)c1ccccc1 | 2440 | – | – | – |
| C[C@H](N)[C@H](O)c1ccccc1 [(1R,2S)-PHENYLPROPANOLAMINE] | – | 0.22 | 0.017 | – |
| N[C@H]1CCc2ccccc2[C@@H]1O | 4.6 | – | – | – |
| C[C@@H](N)[C@@H](O)c1ccccc1 [(1S,2R)-PHENYLPROPANOLAMINE] | 2980 | – | – | – |
| B1 | – | – | – | Km [4]: 1310 µM; Km [5]: 4.5 µM |
